Active and inactive are the calls of the source. The calls are words filed in the database; no cut-off is given here.
Tests used:
[1] = test system: SH-SY5Y; test: Neuroprotective activity against rotenone-oligomycin A-induced oxidative stress in human SH-SY5Y cells assessed as protection incubated with rot/oligo for 8 hrs followed by treated with compound at 5 uM for 16 hrs by MTT assay relative to control; type: functional
In short: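 SH-SY5Y cells cultured 24 h, then exposed to rotenone/oligomycin A (30/10 μM) for 8 h at 37 °C. Stressor was removed and cells incubated 16 h with compound in 1% FBS medium. Melatonin 0.3 μM was the positive control, and compounds were used at 5 μM. Viability by MTT; % protection against basal as 100%, normalized to rot/olig toxicity; five to seven cultures in triplicate.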

[2] = target: Voltage-dependent L-type calcium channel subunit alpha-1C (Rattus norvegicus, UniProt P22002); test: Inhibition of rat Cav1.2 channel in rat mesenteric artery assessed as relaxation of 70 mM K+ induced contraction; type: tissue-based; settings: for inhibition (INH): rat
In short: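 Third-order mesenteric artery segments (2 mm) from 6-month-old Wistar Kyoto rats on a wire myograph, isometric tension, Krebs−Henseleit at 37 °C, pH 7.4. Segments equilibrated, stretched to optimal diameter, tested with 120 mM KCl, endothelium checked with 10 μM acetylcholine.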

[3] = test system: SH-SY5Y; test: Neuroprotective activity against rotenone-oligomycin A-induced oxidative stress in human SH-SY5Y cells assessed as survival incubated with rot/oligo for 8 hrs followed by treated with compound at 5 uM for 16 hrs by MTT assay (Rvb =70.6 +/- 1.8%); type: functional; settings: read-out: Survival
In short: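 SH-SY5Y cells cultured 24 h, then exposed to rotenone/oligomycin A (30/10 μM) for 8 h at 37 °C. Stressor removed; compound in 1% FBS medium added for 16 h. DMSO-only control. MTT reduction (5 mg/mL, 2 h, 37 °C; OD 540 nm). Survival relative to untreated basal; mean ± SEM of five to seven cultures in triplicate.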

[4] = test system: SH-SY5Y; test: Neuroprotective activity against K+ induced Ca2+ overload in human SH-SY5Y cells assessed as survival at 5 uM after 24 hrs by MTT assay (reference value: 52.1 +/- 3.5%); type: functional; settings: read-out: Survival
[5] = test system: SH-SY5Y; test: Neuroprotective activity against K+ induced Ca2+ overload in human SH-SY5Y cells assessed as protection at 5 uM after 24 hrs by MTT assay relative to control; type: functional
In short: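 SH-SY5Y cells, 1 × 10⁵/well, 1% FBS medium, up to 13 passages. Compound diluted from 10⁻² M DMSO stock to 5 μM and co-incubated 24 h with 70 mM K⁺ (hypertonic); DMSO-only controls. MTT at 5 mg/mL for 2 h at 37 °C, read at 540 nm. % protection computed against basal as 100% survival and normalized to K⁺ toxicity; at least five cultures in triplicate.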

[6] = test system: SH-SY5Y; test: Neuroprotective activity against rotenone-oligomycin A-induced oxidative stress in human SH-SY5Y cells assessed as survival at 5 uM co-incubated rot/oligo for 24 hrs by MTT assay (Rvb =65.6 +/- 1.3%); type: functional; settings: read-out: Survival
[7] = target: Voltage-dependent L-type calcium channel subunit alpha-1D (Homo sapiens, UniProt Q01668); test: Inhibition of human Cav1.3 channel in human SH-SY5Y cells assessed as 70 mM K+ induced calcium elevation compound treated 15 mins before stimulus by Fluo-4/AM assay; type: cell-based
In short: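 SH-SY5Y cells grown 2 days, loaded with 10 μM Fluo-4/AM for 1 h at 37 °C in serum-free medium, washed with Krebs-HEPES and held 15 min at room temperature. Compound applied 15 min before 70 mM KCl.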

[8] = test system: SH-SY5Y; test: Neuroprotective activity against rotenone-oligomycin A-induced oxidative stress in human SH-SY5Y cells assessed as protection at 5 uM co-incubated rot/oligo for 24 hrs by MTT assay relative to control; type: functional
In short: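 SH-SY5Y cells in 1% FBS medium co-incubated 24 h with compound and rotenone/oligomycin A (30/10 μM). Melatonin 0.3 μM was the positive control, and compounds were used at 5 μM. Viability by MTT reduction at 540 nm. % protection computed against basal as 100% and normalized to rot/olig toxicity; five to seven cultures in triplicate.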

[9] = test system: SH-SY5Y; test: Neuroprotective activity against K+ induced Ca2+ overload in human SH-SY5Y cells assessed as survival at 0.3 uM after 24 hrs by MTT assay (reference value: 52.1 +/- 3.5%); type: functional; settings: read-out: Survival
[10] = test system: Hippocampus; test: Neuroprotective activity against oxygen-glucose deprivation induced-oxidative stress in rat hippocampal slices assessed as maximum protection treated at 10 uM during 120 mins of reoxygenation period by MTT assay (Rvb =40%); type: functional
In short: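 Transverse hippocampal slices ([…] as printed) from adult male Sprague−Dawley rats (275−325 g). After 30 min stabilization, 15 min OGD at 37 °C in glucose-free Krebs (2-deoxyglucose) under 95% N₂/5% CO₂, then 120 min reoxygenation in oxygenated Krebs with compound (1, 3, 10 μM) present. MTT at 0.5 mg/mL for 30 min at 37 °C; control slices set as 100%; five experiments.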

[11] = test system: SH-SY5Y; test: Neuroprotective activity against K+ induced Ca2+ overload in human SH-SY5Y cells assessed as protection at 0.3 uM after 24 hrs by MTT assay relative to control; type: functional
[12] = Selectivity ratio of IC50 for human Cav1.3 channel to IC50 for rat Cav1.2 channel

Sequence of Voltage-dependent L-type calcium channel subunit alpha-1D (Q01668 whole entry): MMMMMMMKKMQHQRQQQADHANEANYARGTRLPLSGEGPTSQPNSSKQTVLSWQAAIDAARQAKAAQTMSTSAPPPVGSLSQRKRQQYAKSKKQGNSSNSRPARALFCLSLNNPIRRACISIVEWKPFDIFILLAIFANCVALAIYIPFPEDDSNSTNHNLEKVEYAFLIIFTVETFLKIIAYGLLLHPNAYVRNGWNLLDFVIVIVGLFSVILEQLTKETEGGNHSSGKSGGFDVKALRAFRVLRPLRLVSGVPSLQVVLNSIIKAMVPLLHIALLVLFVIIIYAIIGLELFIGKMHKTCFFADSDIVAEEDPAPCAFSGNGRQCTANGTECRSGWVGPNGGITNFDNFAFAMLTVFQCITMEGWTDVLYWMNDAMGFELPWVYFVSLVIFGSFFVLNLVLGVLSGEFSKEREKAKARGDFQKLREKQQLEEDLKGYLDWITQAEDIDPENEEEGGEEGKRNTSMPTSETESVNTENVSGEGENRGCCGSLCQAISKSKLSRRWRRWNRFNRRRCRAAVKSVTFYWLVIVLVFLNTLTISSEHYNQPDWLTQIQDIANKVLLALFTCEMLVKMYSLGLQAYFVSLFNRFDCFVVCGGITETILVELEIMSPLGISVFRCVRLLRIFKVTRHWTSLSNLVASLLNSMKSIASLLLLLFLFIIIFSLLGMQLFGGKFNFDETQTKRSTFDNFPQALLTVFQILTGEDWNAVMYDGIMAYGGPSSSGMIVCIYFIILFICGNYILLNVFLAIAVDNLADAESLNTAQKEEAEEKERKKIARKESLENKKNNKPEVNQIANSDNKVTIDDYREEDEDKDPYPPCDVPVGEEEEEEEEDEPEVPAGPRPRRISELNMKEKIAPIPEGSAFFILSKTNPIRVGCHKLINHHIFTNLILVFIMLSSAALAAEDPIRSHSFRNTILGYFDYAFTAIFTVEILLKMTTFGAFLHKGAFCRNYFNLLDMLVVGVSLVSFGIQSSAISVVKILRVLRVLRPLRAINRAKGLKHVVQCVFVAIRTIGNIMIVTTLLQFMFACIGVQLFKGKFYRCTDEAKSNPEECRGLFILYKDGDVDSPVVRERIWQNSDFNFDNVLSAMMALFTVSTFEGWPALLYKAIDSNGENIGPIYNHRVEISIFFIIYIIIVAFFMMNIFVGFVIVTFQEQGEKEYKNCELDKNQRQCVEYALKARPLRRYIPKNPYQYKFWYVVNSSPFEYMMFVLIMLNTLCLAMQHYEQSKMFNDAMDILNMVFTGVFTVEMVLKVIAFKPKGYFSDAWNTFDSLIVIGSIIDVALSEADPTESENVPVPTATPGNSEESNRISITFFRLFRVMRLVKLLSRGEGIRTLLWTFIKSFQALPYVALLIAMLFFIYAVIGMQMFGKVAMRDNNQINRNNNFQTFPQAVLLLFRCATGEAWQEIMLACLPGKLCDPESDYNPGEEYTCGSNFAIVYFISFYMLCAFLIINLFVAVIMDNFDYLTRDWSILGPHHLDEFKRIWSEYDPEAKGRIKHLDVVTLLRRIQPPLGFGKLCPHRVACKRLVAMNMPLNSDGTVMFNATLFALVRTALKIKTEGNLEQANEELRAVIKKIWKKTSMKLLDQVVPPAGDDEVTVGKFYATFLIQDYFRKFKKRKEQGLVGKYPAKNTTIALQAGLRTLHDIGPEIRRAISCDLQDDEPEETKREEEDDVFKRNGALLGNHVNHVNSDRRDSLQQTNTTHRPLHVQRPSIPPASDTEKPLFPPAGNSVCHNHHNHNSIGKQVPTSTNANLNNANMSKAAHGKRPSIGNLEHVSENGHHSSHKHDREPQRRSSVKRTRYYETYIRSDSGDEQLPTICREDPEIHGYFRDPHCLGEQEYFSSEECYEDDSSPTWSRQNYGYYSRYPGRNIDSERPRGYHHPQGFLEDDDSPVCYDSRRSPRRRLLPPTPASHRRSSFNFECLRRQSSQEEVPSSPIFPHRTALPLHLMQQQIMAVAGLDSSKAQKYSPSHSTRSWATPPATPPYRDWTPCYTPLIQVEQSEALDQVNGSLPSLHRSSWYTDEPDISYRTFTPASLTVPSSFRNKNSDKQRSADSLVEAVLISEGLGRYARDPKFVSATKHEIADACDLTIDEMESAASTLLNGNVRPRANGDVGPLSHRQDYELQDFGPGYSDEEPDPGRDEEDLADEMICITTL
Sequence of Voltage-dependent L-type calcium channel subunit alpha-1C (P22002 whole entry): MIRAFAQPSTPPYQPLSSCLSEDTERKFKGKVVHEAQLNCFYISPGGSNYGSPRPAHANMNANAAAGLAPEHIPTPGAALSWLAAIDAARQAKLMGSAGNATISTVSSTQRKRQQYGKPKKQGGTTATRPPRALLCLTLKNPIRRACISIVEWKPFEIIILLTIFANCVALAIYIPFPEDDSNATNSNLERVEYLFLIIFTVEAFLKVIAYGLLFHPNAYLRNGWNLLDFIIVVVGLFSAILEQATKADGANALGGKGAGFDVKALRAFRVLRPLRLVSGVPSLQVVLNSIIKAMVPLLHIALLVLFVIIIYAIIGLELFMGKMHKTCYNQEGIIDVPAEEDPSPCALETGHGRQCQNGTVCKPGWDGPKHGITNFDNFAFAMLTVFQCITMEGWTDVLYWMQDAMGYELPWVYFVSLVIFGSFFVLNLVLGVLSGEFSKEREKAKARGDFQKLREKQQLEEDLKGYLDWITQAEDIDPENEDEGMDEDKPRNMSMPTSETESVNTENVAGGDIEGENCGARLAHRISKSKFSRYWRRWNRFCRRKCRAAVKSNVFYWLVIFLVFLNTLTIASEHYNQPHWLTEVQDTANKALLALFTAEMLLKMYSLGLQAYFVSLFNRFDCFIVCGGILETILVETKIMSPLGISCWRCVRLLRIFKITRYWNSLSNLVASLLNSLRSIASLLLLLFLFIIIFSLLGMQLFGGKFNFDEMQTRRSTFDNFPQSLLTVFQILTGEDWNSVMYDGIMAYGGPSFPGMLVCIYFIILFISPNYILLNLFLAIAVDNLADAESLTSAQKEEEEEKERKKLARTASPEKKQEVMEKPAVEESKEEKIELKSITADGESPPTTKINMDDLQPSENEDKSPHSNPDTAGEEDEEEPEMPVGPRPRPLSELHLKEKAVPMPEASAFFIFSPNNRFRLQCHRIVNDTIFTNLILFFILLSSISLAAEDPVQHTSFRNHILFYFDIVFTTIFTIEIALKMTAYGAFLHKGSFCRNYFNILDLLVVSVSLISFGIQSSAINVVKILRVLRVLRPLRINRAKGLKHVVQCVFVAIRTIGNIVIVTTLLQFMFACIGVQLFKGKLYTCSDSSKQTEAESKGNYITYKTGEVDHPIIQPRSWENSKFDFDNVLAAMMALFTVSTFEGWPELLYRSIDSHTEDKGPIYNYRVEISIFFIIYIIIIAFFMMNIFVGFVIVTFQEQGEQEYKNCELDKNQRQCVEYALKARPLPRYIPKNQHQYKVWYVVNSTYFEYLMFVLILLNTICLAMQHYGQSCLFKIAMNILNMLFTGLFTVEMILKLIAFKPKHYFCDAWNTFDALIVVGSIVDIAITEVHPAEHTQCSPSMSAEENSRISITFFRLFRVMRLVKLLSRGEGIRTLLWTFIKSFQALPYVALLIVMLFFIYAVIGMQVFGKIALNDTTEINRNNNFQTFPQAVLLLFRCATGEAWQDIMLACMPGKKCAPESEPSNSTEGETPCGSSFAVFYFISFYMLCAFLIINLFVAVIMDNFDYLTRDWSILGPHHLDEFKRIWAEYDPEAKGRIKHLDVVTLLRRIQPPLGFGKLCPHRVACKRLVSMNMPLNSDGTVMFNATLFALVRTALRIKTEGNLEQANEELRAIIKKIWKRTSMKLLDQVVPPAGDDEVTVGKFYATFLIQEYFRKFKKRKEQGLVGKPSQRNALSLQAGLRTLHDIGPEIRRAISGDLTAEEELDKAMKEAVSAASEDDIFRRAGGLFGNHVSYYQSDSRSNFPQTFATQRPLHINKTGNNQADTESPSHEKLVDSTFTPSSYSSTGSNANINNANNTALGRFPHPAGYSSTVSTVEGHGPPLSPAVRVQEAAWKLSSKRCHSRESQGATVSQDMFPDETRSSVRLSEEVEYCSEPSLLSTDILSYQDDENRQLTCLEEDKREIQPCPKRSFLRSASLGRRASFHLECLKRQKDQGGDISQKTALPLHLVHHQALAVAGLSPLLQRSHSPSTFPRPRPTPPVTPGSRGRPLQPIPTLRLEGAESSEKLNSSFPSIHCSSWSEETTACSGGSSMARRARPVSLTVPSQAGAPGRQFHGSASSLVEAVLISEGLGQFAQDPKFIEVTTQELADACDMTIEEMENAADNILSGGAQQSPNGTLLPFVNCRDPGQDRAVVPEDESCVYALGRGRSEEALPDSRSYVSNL

| Structure (SMILES) | Activity [1] | inhibition (INH) [2] | viability at 5 µM [3] | viability at 5 µM [4] | Activity [5] | viability at 5 µM [6] | IC50 [7] | Activity [8] | viability at 0.3 µM [9] | Activity [10] | Activity [11] | IC50 [2] | Ratio IC50 [12] | inhibition [7] |
| --- | --- | --- | --- | --- | --- | --- | --- | --- | --- | --- | --- | --- | --- | --- |
| CC1=C(C(=O)SC(C)(C)C)C(c2ccc(Br)cc2)C=C(c2ccc(C)cc2)N1 (stereo not drawn) | 12.3% | Dose-dependent effect | 74.2% | 67.2% | 34.5% | 85.7% | 59.6 µM | 57.9% |  |  |  |  |  |  |
| CCCC1=C(C(=O)OCC)C(c2ccccc2)C=C(c2ccccc2)N1 (stereo not drawn) | 34.8% |  | 80.6% | 65.4% | 23.3% | 80.5% | 9.9 µM | 42.9% |  |  |  |  |  |  |
| CC1=C(C(=O)SC(C)(C)C)C(c2ccccc2)C=C(c2ccccc2)N1 (stereo not drawn) |  | Dose-dependent effect |  | 68% | 34.1% | 79.5% | 95.8 µM | 39.6% |  |  |  |  |  |  |
| COC(=O)C1=C(C)NC(C)=C(C(=O)OC)C1c1ccccc1[N+](=O)[O-] [NIFEDIPINE] | 11.7% | Dose-dependent effect | 73.8% | 62.9% | 20% | 78.4% |  | 29.3% | 58.7% | inactive | 15.8% |  |  |  |
| CCOC(=O)C1=C(C)NC(c2ccccc2)=CC1c1ccc(C)cc1 (stereo not drawn) | 60.1% | Dose-dependent effect | 88% | 72.3% | 39.8% | 83.5% | 20.6 µM | 53.3% |  | 45% |  | 10.6 µM | 1.9 | 43% |
| CC1=C(C(=O)SC(C)(C)C)C(c2ccc(C)cc2)C=C(c2ccccc2)N1 (stereo not drawn) | 43.3% |  | 83.4% | 67.4% | 30.4% | 83.3% | 56.2 µM | 49.4% |  |  |  |  |  |  |
| CCOC(=O)C1=C(C)NC(c2ccc(Cl)cc2)=CC1c1ccc(Cl)cc1 (stereo not drawn) |  | Dose-dependent effect |  | 65.1% | 24.8% | 69.9% | 28.4 µM | 11.9% |  |  |  |  |  |  |
| C=CCOC(=O)C1=C(C)NC(c2ccc(Cl)cc2)=CC1c1ccccc1 (stereo not drawn) | 44.1% | Dose-dependent effect | 84.3% | 68.7% | 29.8% | 79.7% | 18.5 µM | 41.5% |  |  |  |  |  |  |
| O=C1CCCC2=C1C(c1ccccc1)C=C(c1ccccc1)N2 (stereo not drawn) |  |  |  | 66.4% | 28.2% | 80.3% | 24 µM | 39.8% |  |  |  |  |  |  |
| CCOC(=O)C1=C(C)NC(c2ccc(C)cc2)=CC1c1ccccc1[N+](=O)[O-] (stereo not drawn) |  |  |  | 62.9% | 22.1% | 69.9% | 44.1 µM | 11.7% |  |  |  |  |  |  |
| CC1(C)CC(=O)C2=C(C1)NC(c1ccccc1)=CC2c1ccccc1 (stereo not drawn) |  | Dose-dependent effect |  | 64% | 21.4% | 74.6% | 2.8 µM | 26.9% |  |  |  | 0.34 µM | 8.3 | 79% |
| CCOC(=O)C1=C(C)NC(c2ccccc2)=CC1c1ccccc1 (stereo not drawn) |  |  |  | 67.6% | 34.6% | 78.4% | 18.7 µM | 32.5% |  |  |  |  |  |  |
